Measured values from paper PMC2757176 (The Journal of biological chemistry, 2009).
Blank lines part the entries; values can stand above or below the molecule they belong to. Non-standard residues stand in square brackets, D forms with d. Residues, ends and D or L forms follow the SMILES beside them. *: point of attachment. Biotin = O=C1N[C@H]2[C@H](CS[C@H]2CCCCC(=O)*)N1; pY = N[C@@H](Cc1ccc(OP(=O)(O)O)cc1)C(=O)O

What was measured:
Test in all cases: Biacore
Type in all cases: binding
human LCK SH3-SH2 = human LCK SH3-SH2 (Homo sapiens, UniProt P06239)
Sequence of human LCK SH3-SH2 (P06239 58-230): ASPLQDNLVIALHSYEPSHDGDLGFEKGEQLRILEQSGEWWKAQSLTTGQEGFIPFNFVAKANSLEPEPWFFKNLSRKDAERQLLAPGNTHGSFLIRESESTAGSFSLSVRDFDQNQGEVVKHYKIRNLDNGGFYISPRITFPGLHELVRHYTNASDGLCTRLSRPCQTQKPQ
In short: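 Recombinant human LCK SH3-SH2 (aa 58–230), N-terminal His-tagged, nickel-agarose purified, gel-filtered; concentration from A280 using a theoretical extinction coefficient. BIAcore 3000 at 37 °C: ~3000 RU streptavidin amine-coupled to CM5 captured biotinylated peptides (CD2 proline-rich peptides ~100 RU; phospho-CD244 ITSM1 ~25 RU). Protein passed at various concentrations; equilibrium binding fitted for Kd against a control flow cell.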

human FYN SH3-SH2 = human FYN SH3-SH2 (Homo sapiens, UniProt P06241)
Sequence of human FYN SH3-SH2 (P06241 82-248): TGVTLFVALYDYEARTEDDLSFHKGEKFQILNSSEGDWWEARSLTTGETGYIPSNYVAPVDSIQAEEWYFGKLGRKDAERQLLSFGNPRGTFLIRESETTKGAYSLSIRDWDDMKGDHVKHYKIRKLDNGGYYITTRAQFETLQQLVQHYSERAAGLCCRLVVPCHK

human PLC-γ1 SH2 N+C = target: T1, human PLC-γ1 SH2 N+C (Homo sapiens, UniProt P19174); conditions: ratio of SPR affinities, PLC-γ1 SH2 N+C versus FYN-SH3-SH2
T1 sequence (P19174 545-749): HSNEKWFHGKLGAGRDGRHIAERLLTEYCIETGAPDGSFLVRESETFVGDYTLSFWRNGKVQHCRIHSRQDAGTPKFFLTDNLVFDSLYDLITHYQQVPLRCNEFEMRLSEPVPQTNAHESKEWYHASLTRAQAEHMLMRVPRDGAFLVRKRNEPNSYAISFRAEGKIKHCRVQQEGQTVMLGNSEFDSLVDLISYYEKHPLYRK

Molecule: CC(C)[C@H](NC(=O)[C@H](CCCNC(=N)N)NC(=O)[C@H](Cc1c[nH]cn1)NC(=O)CNC(=O)[C@@H]1CCCN1C(=O)[C@@H]1CCCN1C(=O)[C@@H]1CCCN1C(=O)[C@@H]1CCCN1C(=O)[C@H](CCCNC(=N)N)NC(=O)[C@H](Cc1c[nH]cn1)NC(=O)[C@H](CO)NC(=O)[C@@H]1CCCN1C(=O)[C@H](C)NC(=O)[C@H](CCC(N)=O)NC(=O)[C@H](CO)NC(=O)[C@H](CCCNC(=N)N)NC(=O)[C@H](Cc1c[nH]cn1)NC(=O)CNC(=O)[C@@H]1CCCN1C(=O)[C@@H]1CCCN1C(=O)[C@@H]1CCCN1C(=O)[C@@H]1CCCN1C(=O)[C@@H]1CCCN1C(=O)[C@H](Cc1c[nH]cn1)NC(=O)CCCC[C@@H]1SC[C@@H]2NC(=O)N[C@@H]21)C(=O)N[C@@H](CCC(N)=O)C(=O)O [CD2-281-305] (Biotin-HPPPPPGHRSQAPSHRPPPPGHRVQ-OH)
Kd (human LCK SH3-SH2): > 1 mM

Molecule: CC(C)C[C@H](NC(=O)[C@@H]1CCCN1C(=O)[C@@H]1CCCN1C(=O)CNC(=O)[C@H](CCCCN)NC(=O)[C@H](CCC(N)=O)NC(=O)CCCC[C@@H]1SC[C@@H]2NC(=O)N[C@@H]21)C(=O)N1CCC[C@H]1C(=O)N[C@@H](CCCNC(=N)N)C(=O)N1CCC[C@H]1C(=O)N[C@@H](CCCNC(=N)N)C(=O)N[C@H](C(=O)N[C@@H](CCC(N)=O)C(=O)N1CCC[C@H]1C(=O)N[C@@H](CCCCN)C(=O)N1CCC[C@H]1C(=O)N1CCC[C@H]1C(=O)N[C@@H](Cc1c[nH]cn1)C(=O)NCC(=O)O)C(C)C [CD2-322] (Biotin-QKGPPLPRPRVQPKPPHG-OH)
Kd (human LCK SH3-SH2): > 1 mM

FYN binding, fold weaker than to the CD244 ITSM (human FYN SH3-SH2; ratio of SPR affinities, relative to CD244 ITSM 1 peptide): ~ 5 fold
fold increase in affinity of PLC-γ1 compared with FYN binding (human PLC-γ1 SH2 N+C): 30 fold
Molecule: CC(C)C[C@H](NC(=O)[C@@H](NC(=O)[C@H](CC(=O)O)NC(=O)[C@@H](NC(=O)[C@H](Cc1ccc(OP(=O)(O)O)cc1)NC(=O)[C@H](CC(=O)O)NC(=O)[C@H](CO)NC(=O)[C@H](CC(N)=O)NC(=O)[C@H](CO)NC(=O)[C@H](CC(N)=O)NC(=O)CCCC[C@@H]1SC[C@@H]2NC(=O)N[C@@H]21)C(C)C)C(C)C)C(=O)N1CCC[C@H]1C(=O)O [EAT-2 127] (Biotin-NSNSD[pY]VDVLP-OH)

FYN-SH3-SH2 binding to immobilised peptide (in words) (human FYN SH3-SH2; SPR, 37 °C, biotinylated peptide on streptavidin chip): Negligible binding
Molecule: Biotin-KQFQP[pY]FIPIN-OH [CTLA-4, reference compound]
